SENP8 block-1 = SENP8 (human) protease inhibition | recombinant SENP8, Nedd8 substrate fluorescence | inhibition, % at 20 µM | hit rate 0.64% among 360,000 | AID 602440; in the data active = inhibition mostly above about 40%, no sharp cut-off; inactive = mostly below about 27%
SENP6 inh = blocks the human protease SENP6. Q9GZR1. Recombinant SENP6 catalytic domain, aminoluciferin luminescence. inhibition, % at 10 µM. hit rate 1.8% among 330,000;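 active = inhibition above about 50% at the single tested dose, limit read from the data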;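 note: plate controls were DMSO wells with enzyme for no effect and DMSO wells lacking enzyme for full effect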
Apaf-1 inh = human Apaf-1 inhibition. AID 489030. inhibition, % at 20 µM. hit rate 0.71% among 330,000. reconstituted apoptosome caspase-3 activity, DEVD-Rh110 fluorescence. O14727; active = inhibition of at least 40% at 20 µM;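 note: plate controls were DMSO wells for no effect and DEVD-CHO caspase inhibitor wells for full effect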
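Material: biochemical Apaf-1 apoptosome reconstitution. Medium: Hepes buffer, pH 7.5. Also added: cytochrome c activation, bis-DEVD rhodamine 110 substrate. Timing: 30 min compound preincubation, 50 min activation, room temperature. Measured by: rhodamine 110 fluorescence at Ex 480/Em 540 nm.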
UBC13 polyUb = human UBC13 polyubiquitination inhibition; P61088; UBC13 polyubiquitin chain formation, TR-FRET; inhibition, % at 20 µM; hit rate 0.47% among 330,000; AID 485273; in the data active = inhibition above about 45%, passing the limit was not always enough; inconclusive = no clear call, values can overlap the other calls
SENP7 block = inhibitors of human SENP7 protease. Q9BQF6. inhibition, % at 5 µM. recombinant SENP7, Z-RLRGG-aminoluciferin luminescence, 40 min. hit rate 1.5% among 330,000;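 active = inhibition above about 50% at the single test dose, limit read from the data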;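 note: plate controls were DMSO with enzyme for no effect and no enzyme buffer wells for full effect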
Target sequence (Q9BQF6 706-1050 limits assumed): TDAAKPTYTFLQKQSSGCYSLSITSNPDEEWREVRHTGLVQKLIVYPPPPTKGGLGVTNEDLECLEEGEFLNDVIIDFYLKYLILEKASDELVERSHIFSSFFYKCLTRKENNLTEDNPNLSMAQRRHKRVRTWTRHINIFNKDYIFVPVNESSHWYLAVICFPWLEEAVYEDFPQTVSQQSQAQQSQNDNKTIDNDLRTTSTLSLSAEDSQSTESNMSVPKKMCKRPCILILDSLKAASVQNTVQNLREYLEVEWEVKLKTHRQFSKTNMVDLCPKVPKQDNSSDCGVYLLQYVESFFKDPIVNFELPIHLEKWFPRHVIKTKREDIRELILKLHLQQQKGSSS
SENP8 block-2 = SENP8 protease inhibition; Q96LD8; inhibition, % at 10 µM; hit rate 1.2% among 330,000; purified SENP8, Z-RLRGG-aminoluciferin cleavage, luminescence; in the data active = inhibition above about 50%
Casp3 UBC13 ctr = inhibits human caspase-3 in UBC13 counter-screen; shares compounds with UBC13 polyUb; Recombinant caspase-3, Caspase-Glo 3/7 luminescence, 60 min; inhibition, % at 20 µM; hit rate 4% among 1,400; AID 488856;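 active = mean inhibition across replicates above about 26%, limit read from the data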;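 note: plate controls were DMSO with caspase-3 for no effect and DMSO wells lacking enzyme for full effect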
Target sequence (P42574 whole entry, looked up): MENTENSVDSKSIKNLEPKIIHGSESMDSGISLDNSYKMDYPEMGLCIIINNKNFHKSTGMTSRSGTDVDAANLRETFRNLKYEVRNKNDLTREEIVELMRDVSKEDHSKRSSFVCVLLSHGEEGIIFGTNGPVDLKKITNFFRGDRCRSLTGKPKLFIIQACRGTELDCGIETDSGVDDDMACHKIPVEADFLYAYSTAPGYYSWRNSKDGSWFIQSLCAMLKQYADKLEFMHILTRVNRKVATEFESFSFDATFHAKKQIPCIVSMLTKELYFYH
UBC13 confirm = human UBC13 polyubiquitin inhibition, confirmed; UBC13 polyubiquitination, TR-FRET, biochemical; hit rate 68% among 1,400; shares compounds with UBC13 polyUb; inhibition, % at 10 µM; AID 488859; in the data active = inhibition above about 45%; inconclusive = no clear call, values can overlap the other calls
The depositor's hits bear a star; i = inactive; ? = inconclusive; / = no result shown. Sampled rows, rich in hits. Any-hit rate of the full collection: about 3%.

SMILES	SENP8 block-1	SENP6 inh	Apaf-1 inh	UBC13 polyUb	SENP7 block	SENP8 block-2	Casp3 UBC13 ctr	UBC13 confirm
COc1ccccc1CNC(=O)c1ccc2c(=O)n(CCCN3CCCC3=O)c(=S)[nH]c2c1	14	-11	-2	46*	3	13	3	43
O=C(Cn1nc(-c2nn(CC(=O)c3ccccc3)c3[n+]2CCCCC3)[n+]2c1CCCCC2)c1ccccc1	23	1	-7	78*	-1	3	2	13
Nc1ncc([N+](=O)[O-])cc1S(=O)(=O)c1ccccc1	26	-1	-11	54*	5	3	2	49*
COc1cc(CNCCc2c[nH]c3ccccc23)ccc1OCc1ccccc1F	18	-15	17	47*	-9	-4	-1	44
CCSc1nc(N2CCCCC2)c2c(c1C#N)CCCC2	-42	-3	11	47*	2	2	2	46*
CCOc1ccc2nc(NC3=NC(C)(C)C=C(C)N3)nc(C)c2c1	-127	-17	34	57*	2	-8	2	64*
CC(C)(C)N1CC23CCC(C[C@@H]2C1=O)O3 (some centres undefined)	12	-4	-6	-8	3	-7	/	/
Cc1cccc(CSCCNC(=S)Nc2ccccc2)c1	12	19	18	48*	-1	-6	6	10
CC(C)(C)c1ccc(OCCC(=O)OCC(=O)NCc2ccccc2)cc1	7	0	28	2	-6	5	/	/
COc1ccc(OCC(=O)NNC(=S)NC(=O)c2ccc([N+](=O)[O-])cc2)cc1	24	15	-12	60*	-3	-5	-1	31
CCOc1ccccc1NC(=O)CN1CCC(C(=O)c2ccc(F)cc2)CC1	14	-2	23	73*	10	4	0	78*
COCCN(C(=O)CNC(=O)c1cccs1)C(C(=O)NC(C)(C)C)c1ccccc1 (centres undefined)	18	-3	-17	4	9	-2	/	/
COc1cc(/C=N/NC(=O)c2sc3nc(C)cc(C)c3c2N)ccc1O	-462	15	-25	13	8	-2	/	/
CC1CC(C)CN(CCCNS(=O)(=O)c2cc(Br)cc3c2N(C(=O)C2CC2)CC3)C1 (centres undefined)	22	-8	4	11	-4	1	/	/
CCN(CC)S(=O)(=O)c1ccc(C(=O)NC(=S)N2CCN(c3ccccc3O)CC2)cc1	-3	/	/	/	/	/	/	/
COc1ccccc1-c1oc2ccccc2c1C#CC1(O)CCCCC1	-475	2	21	14	5	-4	/	/
O=C(CCCCCN1C(=O)c2cccc3cccc(c23)C1=O)NC1CCS(=O)(=O)C1 (centres undefined)	-400	-5	-19	83*	7	-3	-2	98*
CCN(CC)S(=O)(=O)c1ccc(N2CCOCC2)c(NC(=O)c2cc3ccccc3oc2=O)c1	20	-12	27	-2	0	5	/	/
COc1ccc(CC(=O)NNC(=O)CSc2ccc(C)cc2)cc1	13	-19	-4	-8	5	-8	/	/
COC(=O)[C@@]12CCCCN1[C@H](c1ccc(-c3cc(C(C)=O)cs3)cc1)[C@H]1C(=O)N(C)C(=O)[C@H]12	-21	-5	21	11	-3	4	/	/
COC(=O)[C@@]12CCCCN1[C@H](c1ccc(-c3cc(C(C)=O)cs3)c(OC)c1)[C@H]1C(=O)N(C)C(=O)[C@H]12	-490	-9	10	52*	-5	-3	-6	36
Cc1ccccc1C(=O)NCCN1CCOCC1	1	-20	6	7	-15	-11	/	/
COc1cc(C2NCCc3c2[nH]c2ccccc32)ccc1OC(C)C (centres undefined)	/	2	-2	15	-1	-4	/	/
O=C(COC(=O)c1cnccn1)c1ccc(Cl)cc1	16	7	-20	0	0	2	/	/
Cc1cc(C(=O)Nc2ccc3c(c2)OCCO3)co1	13	34	-20	7	2	15	/	/
SMILES	SENP8 block-1	SENP6 inh	Apaf-1 inh	UBC13 polyUb	SENP7 block	SENP8 block-2	Casp3 UBC13 ctr	UBC13 confirm
O=C(NCC1CCN(Cc2ccc(Cl)cc2)CC1)C1CCCN(c2ncnc3c2nc2n3CCCCC2)C1 (centres undefined)	19	-9	5	78*	-13	-9	-1	101*
C#CCNC(=O)C1=C[C@H](c2cn(C(C)=O)c3ccccc23)C[C@H](OCc2ccc(CO)cc2)O1	-48	-7	6	63*	5	-9	-2	46*
N#Cc1sc2nc(-c3cccs3)cc(-c3ccc(F)cc3)c2c1N	-302	-9	16	59*	7	-2	-2	34
COc1cccc(-c2nnc3n2N=C(c2cc(OC)ccc2OC)CS3)c1	-79	-7	11	56*	14	6	-3	48*
CC1(C(=O)Nc2ccc3c(c2)OCO3)Cc2c(-c3cccc(C(F)(F)F)c3)ccnc2O1 (centres undefined)	7	/	/	/	/	/	/	/
CCOc1cc(CNCCc2ccc(S(N)(=O)=O)cc2)ccc1OCc1ccc(Cl)cc1	33	2	6	58*	2	-11	8	66*
O=C1NC2(CCCCCC2)N=C1c1ccc(Br)cc1	24	-10	6	49*	0	2	-3	?
Cc1ccc(Nc2nc(/N=C/NO)n[nH]2)cc1C	10	-24	-3	-17	30	15	/	/
COc1cc(OC)c2ccc(=O)oc2c1C(CCN1CCCC1)c1ccc2c(c1)OCO2 (centres undefined)	-154	-10	12	12	0	-4	/	/
Cc1ccc(NC(=O)CSCC(=O)N(C)Cc2ccc(Cl)c(Cl)c2)cc1	14	1	28	18	2	-4	/	/
CC(=O)n1cc([C@H]2C=C(C(=O)Nc3ccccc3)O[C@@H](OCc3ccc(CO)cc3)C2)c2ccccc21	3	0	24	64*	-2	2	7	58*
C=C(C)Cn1c2ccc(NC(=O)NCc3ccccc3)cc2c(=O)n1C	i	/	/	/	/	/	/	/
CC1(C)Cc2c(sc(NC(=O)C(=O)NCCCN3CCOCC3)c2C(N)=O)CO1	8	3	-3	83*	3	4	0	106*
Cc1ccc(C(=O)OCC(=O)NC(C)c2ccccc2)cc1C (centres undefined)	0	9	4	8	10	-3	/	/

High-throughput results deposited in PubChem by Sanford-Burnham Center for Chemical Genomics.
